Data reported in PMC9298202 (Chemmedchem, 2021).

Legend:
[1] = system: Leishmania donovani amastigote forms; test: In vitro activity on amastigote; assay type: cell-based; conditions: for Selectivity index Amastigote forms: L. donovani, IC50 macrophages toxicity/IC50 activity; for IC50: Leishmania donovani, read-out: Activity IC50 Amastigote forms
Method in brief: (§1)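 J774.2 macrophages were infected with promastigotes, which became intracellular amastigotes within 1 day; test compounds were then added. IC50 came from linear regression of Kc values at 1, 10, 25 and 200 µM, averaging four determinations.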

[2] = system: Fe-SOD in T. cruzi epimastigotes; test: Fe-SOD inhibition, T. cruzi; assay type: biochemical, Trypanosoma cruzi; conditions: extent reached in the tested concentration range (Figure 9)
Method in brief: (§2)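 Promastigotes or T. cruzi epimastigotes were grown in MTL (HBSS + 10% heat-inactivated FBS) at 26 °C to ~1×10^7/mL. Log-phase cells were pelleted and held 24 h at 27 °C to excrete SOD. Filtered supernatant was fractionated with 35% then 85% ammonium sulphate and desalted on Sephadex G-25. Activity was measured as NBT reduction (methionine, riboflavin, Triton X-100) at 560 nm before and after 10 min UV illumination.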

[3] = system: Trypanosoma cruzi SN3 epimastigote forms; test: Epimastigote assay, T. cruzi SN3; assay type: cell-based; conditions: for Selectivity index Epimastigote forms: T. cruzi SN3, IC50 Vero cell toxicity/IC50 activity; for IC50: Trypanosoma cruzi, read-out: Activity IC50 Epimastigote forms
Method in brief: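 SN3 epimastigotes (Rhodnius prolixus isolate, Colombia) were grown at 28 °C in Grace's Insect Medium + 10% inactivated FBS. Exponential-phase cells were plated at 5×10^4 parasites/well with test compound in MTL medium at 100, 50, 25, 12,5 and 6,25 µM. Counts after 72 h used a Neubauer chamber. IC50 came from linear regression of Kc values; SI = Vero IC50/epimastigote IC50.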

[4] = system: Leishmania donovani promastigote forms; test: In vitro activity on promastigote; assay type: cell-based; conditions: for Selectivity index Promastigote forms: L. donovani, IC50 macrophages toxicity/IC50 activity; for IC50: Leishmania donovani, read-out: Activity IC50 Promastigote forms
Method in brief: (§3)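 Extracellular promastigotes were tested at 1, 10, 25 and 200 µM, and IC50 was derived by linear regression from Kc values, averaging four determinations.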

Vero cells = test: Cytotoxicity in Vero cells; assay type: cell-based; conditions: Chlorocebus sabaeus, Vero, 72 h, read-out: Vero cells toxicity IC50
Method in brief: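 Vero cells were grown in RPMI + 10% inactivated FBS at 37 °C in humidified 5% CO2. They were resuspended at 1×10^5 cells/mL, cultured 2 days, then given fresh medium with test compound for 72 h. Viability was read by flow cytometry. IC50 was derived by linear regression from Kc values; results average four determinations.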

[5] = system: Leishmania infantum amastigote forms; test: In vitro activity on amastigote; assay type: cell-based; conditions: for Selectivity index Amastigote forms: L. infantum, IC50 macrophages toxicity/IC50 activity; for IC50: Leishmania infantum, read-out: Activity IC50 Amastigote forms
[6] = system: Leishmania braziliensis promastigote forms; test: In vitro activity on promastigote; assay type: cell-based; conditions: for Selectivity index Promastigote forms: L. braziliensis, IC50 macrophages toxicity/IC50 activity; for IC50: Leishmania braziliensis, read-out: Activity IC50 Promastigote forms
Method in brief: as §3

[7] = system: Trypanosoma cruzi SN3 trypomastigote forms; test: Trypomastigote activity, T. cruzi SN3; assay type: cell-based
[8] = system: Trypanosoma cruzi SN3 amastigote forms; test: Amastigote assay, T. cruzi SN3; assay type: cell-based
Method in brief: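 Vero cells in RPMI + 10% inactivated FBS (37 °C, 5% CO2) were seeded at 1×10^4 cells/well on coverslips for 2 days. They were infected 10:1 with SN3 metacyclic forms, obtained by 12-day culture of epimastigotes at 28 °C in modified Grace's medium (~40% metacyclic). After 24 h, cells were washed and exposed to 6.25–100 µM for 72 h. Giemsa-stained amastigotes were counted; IC50 from four determinations; SI used Vero IC50.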

J774.2 macrophages = test: Cytotoxicity in J774.2 macrophages; assay type: cell-based; conditions: Mus musculus, J774.2, 72 h, read-out: Toxicity in macrophages IC50
[9] = system: Leishmania infantum promastigote forms; test: In vitro activity on promastigote; assay type: cell-based; conditions: for Selectivity index Promastigote forms: L. infantum, IC50 macrophages toxicity/IC50 activity; for IC50: Leishmania infantum, read-out: Activity IC50 Promastigote forms
[10] = system: Leishmania braziliensis amastigote forms; test: In vitro activity on amastigote; assay type: cell-based; conditions: for Selectivity index Amastigote forms: L. braziliensis, IC50 macrophages toxicity/IC50 activity; for IC50: Leishmania braziliensis, read-out: Activity IC50 Amastigote forms
Method in brief: as §1

[11] = system: Fe-SOD in L. infantum promastigotes; test: Fe-SOD inhibition, L. infantum; assay type: biochemical, Leishmania infantum; conditions: extent reached in the tested concentration range (Figure 6)
Method in brief: as §2

[12] = T. cruzi SN3, IC50 Vero cell toxicity/IC50 activity

| SMILES | Selectivity index Amastigote forms [1] | IC50 [1] | Selectivity index Epimastigote forms [3] | IC50 [3] | Selectivity index Promastigote forms [4] | IC50 [4] | IC50 (Vero cells) | Selectivity index Amastigote forms [5] | IC50 [5] | Selectivity index Promastigote forms [6] | IC50 [6] | IC50 (J774.2 macrophages) | Selectivity index Promastigote forms [9] | IC50 [9] | Selectivity index Amastigote forms [10] | IC50 [10] | also measured |
| --- | --- | --- | --- | --- | --- | --- | --- | --- | --- | --- | --- | --- | --- | --- | --- | --- | --- |
| c1ccc2c(NCCCn3ccnc3)ncnc2c1 [3 b, N ‐[3‐(1H‐imidazol‐1‐yl)propyl]quinazolin‐4‐amine] | 17 | 2.7 ± 0.3 µM | 13 | 9.4 ± 0.7 µM | 23 | 2 ± 0.4 µM | 121 ± 6.3 µM | 4 | 11.9 ± 0.7 µM | 6 | 7.6 ± 0.5 µM | 45.9 ± 2.8 µM | 3 | 14.7 ± 0.6 µM | 7 | 6.6 ± 0.6 µM | extent of inhibition of enzyme activity [2]: approximately 50%; Selectivity index Trypomastigote forms [7, 12]: 93; IC50 ([7]; Trypanosoma cruzi, read-out: Activity IC50 Trypomastigote forms): 1.3 ± 0.6 µM; Selectivity index Amastigote forms [8, 12]: 50; IC50 ([8]; Trypanosoma cruzi, read-out: Activity IC50 Amastigote forms): 2.4 µM |
| c1cnc(NCCCn2ccnc2)cn1 [4 b, N‐(3‐(1H‐imidazol‐1‐yl)propyl)pyrazin‐2‐amine] | 9 | 2.5 µM | 2 (2) | 15.7 ± 0.5 µM | 7 | 3.6 ± 0.4 µM | 26.8 ± 0.9 µM | 9 | 2.7 ± 0.1 µM | 16 | 1.5 ± 0.2 µM | 23.8 ± 1.9 µM | 15 | 1.6 ± 0.2 µM | 10 | 2.3 ± 0.2 µM | extent of inhibition of enzymatic activity [11]: more than 80% |
